Our source for the Ki and Ratio values is ChEMBL document CHEMBL1135280, “Synthesis and pharmacological evaluation of 6-piperidino- and 6-piperazinoalkyl-2(3H)-benzothiazolones as mixed sigma/5-HT(1A) ligands” (Bioorg Med Chem Lett, 2002).

What is called Ki is the equilibrium dissociation constant of an inhibitor or competing ligand from its target.

Where only a bound is given, the exact number is not on record here.

In assay [1] the target is T1, 5-hydroxytryptamine receptor 1A (Rattus norvegicus, UniProt P19327).
T1 sequence (P19327 whole entry): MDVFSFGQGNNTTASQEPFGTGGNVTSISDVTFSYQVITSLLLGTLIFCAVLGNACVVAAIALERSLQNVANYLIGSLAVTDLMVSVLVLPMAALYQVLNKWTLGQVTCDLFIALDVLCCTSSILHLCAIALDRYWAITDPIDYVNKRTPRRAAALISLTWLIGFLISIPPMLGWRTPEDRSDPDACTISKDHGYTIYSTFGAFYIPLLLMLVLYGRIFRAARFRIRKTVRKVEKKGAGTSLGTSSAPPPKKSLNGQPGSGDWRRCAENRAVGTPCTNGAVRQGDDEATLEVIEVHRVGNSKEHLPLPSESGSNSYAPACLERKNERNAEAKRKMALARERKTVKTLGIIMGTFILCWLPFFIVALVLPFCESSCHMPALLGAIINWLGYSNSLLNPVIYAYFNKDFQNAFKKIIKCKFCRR
The assay can be described thus: Displacement of […] membrane 5-hydroxytryptamine 1A receptor. In a few lines:
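Radioligand displacement on rat brain membranes, run by an external laboratory. [3H]prazosin and [3H]ketanserin were used with cortex, and [3H]-8-OH-DPAT with hippocampus.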
Background: Loss of bound radioactivity is the signal in a displacement assay; it reports binding, not function.

The target of another assay is D(2) dopamine receptor (Rattus norvegicus, UniProt P61169). The assay can be described thus: Displacement of [3H]- raclopride from rat striatum Dopamine receptor D2.
A further assay addresses Histamine H1 receptor (Rattus norvegicus, UniProt P31390). The assay can be described thus: Displacement of [3H]- pyrilamine from rat brain membrane Histamine H1 receptor.
Assay [2] is described as follows: Binding affinity ratio towards sigma receptor compared to the 5-hydroxytryptamine 1A receptor.
In assay [3] the target is T2, Sigma non-opioid intracellular receptor 1 (Homo sapiens, UniProt Q99720). As to the kind of experiment: In vitro binding affinity for Sigma opioid receptor by displacement of [3H]DTG.
Assay [4] deals with T3, Muscarinic acetylcholine receptor M1 (Rattus norvegicus, UniProt P08482).
T3 sequence (P08482 whole entry): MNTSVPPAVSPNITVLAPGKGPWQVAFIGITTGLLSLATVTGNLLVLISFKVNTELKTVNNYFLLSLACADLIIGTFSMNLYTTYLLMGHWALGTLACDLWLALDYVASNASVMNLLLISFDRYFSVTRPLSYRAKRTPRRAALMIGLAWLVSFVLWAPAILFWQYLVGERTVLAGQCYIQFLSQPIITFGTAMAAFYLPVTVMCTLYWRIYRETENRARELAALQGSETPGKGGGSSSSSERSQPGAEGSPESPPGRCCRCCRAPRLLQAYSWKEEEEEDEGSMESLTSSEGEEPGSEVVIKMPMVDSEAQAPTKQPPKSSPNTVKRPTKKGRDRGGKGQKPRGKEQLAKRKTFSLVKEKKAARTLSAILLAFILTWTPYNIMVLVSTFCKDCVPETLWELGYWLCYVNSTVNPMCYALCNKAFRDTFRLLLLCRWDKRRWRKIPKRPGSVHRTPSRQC
The assay can be described thus: In vitro binding affinity towards Muscarinic acetylcholine receptor M1 by displacing [3H]- telenzepine from rat brain membrane.

For assay [5], the target named is T3, Muscarinic acetylcholine receptor M1. The assay can be described thus: In vitro binding affinity towards Muscarinic acetylcholine receptor M1 by displacing [3H]- telenzepine from rat brain membrane.
Assay [6] concerns the target T2, Sigma non-opioid intracellular receptor 1. The assay can be described thus: Binding affinity ratio between Sigma opioid receptor type 1 and Sigma opioid receptor type 2. An outline of the steps:
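Selectivity ratio of σ1 to σ2 affinity, determined only for compounds with high affinity at sigma sites. σ1 affinity was measured with (+)-pentazocine and σ2 affinity with DTG as radioligands.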

The species entered for another assay is Rattus norvegicus. As to the kind of experiment: In vitro binding affinity ratio between Sigma opioid receptor and 5-hydroxytryptamine 1A receptor.
The target in assay [7] is T2, Sigma non-opioid intracellular receptor 1. The assay can be described thus: In vitro binding affinity towards Sigma opioid receptor type 1 by using [3H]- (+)-pentazocine as radioligand.
In another assay the target is Sigma 2 receptor. The assay can be described thus: In vitro binding affinity towards Sigma opioid receptor type 2 by using [3H]- DTG in the presence of 1 uM (+)- pentazocine.

Chain of Histamine H1 receptor (P31390 whole entry): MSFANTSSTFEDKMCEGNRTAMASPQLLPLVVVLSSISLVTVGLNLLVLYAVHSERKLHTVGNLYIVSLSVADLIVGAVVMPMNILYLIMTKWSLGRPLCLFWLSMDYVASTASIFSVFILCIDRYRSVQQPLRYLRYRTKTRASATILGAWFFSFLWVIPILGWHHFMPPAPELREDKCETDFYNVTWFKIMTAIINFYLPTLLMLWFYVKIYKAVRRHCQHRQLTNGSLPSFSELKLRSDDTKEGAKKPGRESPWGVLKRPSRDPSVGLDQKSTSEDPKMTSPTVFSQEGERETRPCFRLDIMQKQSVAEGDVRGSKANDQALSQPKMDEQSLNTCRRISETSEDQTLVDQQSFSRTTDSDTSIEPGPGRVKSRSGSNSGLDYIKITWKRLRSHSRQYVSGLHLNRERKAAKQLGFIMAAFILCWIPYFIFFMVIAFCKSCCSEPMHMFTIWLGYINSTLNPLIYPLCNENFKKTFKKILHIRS
Chain of D(2) dopamine receptor (P61169 whole entry): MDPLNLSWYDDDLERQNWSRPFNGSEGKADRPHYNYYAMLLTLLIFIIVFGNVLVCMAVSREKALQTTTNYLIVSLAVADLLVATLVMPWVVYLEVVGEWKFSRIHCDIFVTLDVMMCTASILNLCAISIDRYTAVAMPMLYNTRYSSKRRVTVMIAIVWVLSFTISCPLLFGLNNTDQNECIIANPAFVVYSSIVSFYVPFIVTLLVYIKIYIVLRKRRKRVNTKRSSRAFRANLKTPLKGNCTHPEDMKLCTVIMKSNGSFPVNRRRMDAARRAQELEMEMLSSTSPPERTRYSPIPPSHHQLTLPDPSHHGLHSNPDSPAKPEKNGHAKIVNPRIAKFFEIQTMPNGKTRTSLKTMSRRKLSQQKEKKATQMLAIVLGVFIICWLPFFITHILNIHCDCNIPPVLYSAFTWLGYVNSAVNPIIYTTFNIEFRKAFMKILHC
T2 sequence (Q99720 whole entry): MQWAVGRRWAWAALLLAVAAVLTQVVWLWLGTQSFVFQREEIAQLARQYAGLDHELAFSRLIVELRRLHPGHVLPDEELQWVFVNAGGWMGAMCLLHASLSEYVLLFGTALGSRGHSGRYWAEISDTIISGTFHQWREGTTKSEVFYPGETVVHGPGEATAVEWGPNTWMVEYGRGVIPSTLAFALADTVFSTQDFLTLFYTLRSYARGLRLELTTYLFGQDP

Regarding `Cn1c(=O)sc2cc(CCN3CCN(Cc4ccc(Cl)cc4Cl)CC3)ccc21`, the Ki came to 100 nM in [1], 100 nM at D(2) dopamine receptor, 10 nM on Histamine H1 receptor and 8 nM in assay [3]. For the same compound, in [2], the Ratio was 0.08.

Turning to `Cn1c(=O)sc2cc(CCN3CCC(Cc4ccccc4)CC3)ccc21`, the Ki was 4 nM in assay [1]; over 100 nM at D(2) dopamine receptor; 3 nM on Histamine H1 receptor; 100 nM in [4]; 5 nM in assay [3]. Also, the Ratio in [2] stood at 1.25.

Take `Cn1c(=O)sc2cc(CCCCN3CCN(Cc4ccc(Cl)cc4Cl)CC3)ccc21`: the Ki in assay [1] was 200 nM; on D(2) dopamine receptor it was 100 nM; on Histamine H1 receptor, under 100 nM; in [4], under 10000 nM; in assay [3], 9 nM. Further, the Ratio in assay [2] was 0.04.

For `C[C@@H]1CN(CCCCc2ccc3c(c2)sc(=O)n3C)C[C@H](C)N1`, the Ki is over 100000 nM in assay [1]; over 100000 nM on D(2) dopamine receptor; over 100000 nM on Histamine H1 receptor; over 100000 nM in assay [4]; 100 nM in [3]. In addition, in assay [2], the Ratio was under 0.001.

In the case of `Cn1c(=O)sc2cc(CCN3CCN(Cc4ccccc4)CC3)ccc21`, the inhibition constant (Ki) was 30 nM in assay [1]; over 10000 nM at D(2) dopamine receptor; 7 nM at Histamine H1 receptor; 500 nM in assay [4]; 3 nM in [3]. Besides, the Ratio in assay [2] was 0.1.

On to `C[C@@H]1CN(CCc2ccc3c(c2)sc(=O)n3C)C[C@H](C)N1`, for which the Ki was over 10000 nM in [1]; over 10000 nM at D(2) dopamine receptor; 20000 nM at Histamine H1 receptor; over 10000 nM in assay [4]; 2000 nM in [3]. In addition, the Ratio in assay [2] was under 0.2.

For the compound `Cn1c(=O)sc2cc(CCCCN3CCC(Cc4ccccc4)CC3)ccc21`, the Ki in [1] came out at 30 nM; on D(2) dopamine receptor, 100 nM; on Histamine H1 receptor, 9 nM; in assay [3], 5 nM; in assay [5], 200 nM. Moreover, the Ratio in assay [2] amounted to 0.17.

As to `Cn1c(=O)sc2cc(CCN3CCC(c4ccccc4)CC3)ccc21`, the inhibitory constant (Ki) in [1] worked out at 4 nM; at D(2) dopamine receptor it was 1000 nM; on Histamine H1 receptor it was 20 nM; in assay [4], 1000 nM; in [7] it was 20 nM; in assay [3], 2 nM. The Ratio in assay [6] was 10; in the assay filed under Rattus norvegicus, 0.5.

On to `Cn1c(=O)sc2cc(CCN3CCN(Cc4ccc(Cl)c(Cl)c4)CC3)ccc21`, for which the Ki in assay [1] was found to be 30 nM; on D(2) dopamine receptor, 200 nM; on Histamine H1 receptor it was 40 nM; in assay [4], 1000 nM; in [3] it was 5 nM. In addition, the Ratio in assay [2] stood at 0.17.

Take `Cn1c(=O)sc2cc(CCCCN3CCN(Cc4ccc(Cl)c(Cl)c4)CC3)ccc21`: the Ki in [1] amounted to 300 nM; at D(2) dopamine receptor it was 100 nM; on Histamine H1 receptor it was 9 nM; in [4], 500 nM; in [7] it was 139 nM; in assay [3], 2 nM. In addition, the Ratio is 70 in assay [6] and 0.006 in the assay filed under Rattus norvegicus.

Take `Cn1c(=O)sc2cc(CCCCN3CCC(c4ccccc4)CC3)ccc21`: the Ki in assay [1] amounted to 10 nM; at D(2) dopamine receptor it was 30 nM; at Histamine H1 receptor it was 6000 nM; in [3], 3 nM. In assay [2], the Ratio was determined as 0.3.

Take `Cn1c(=O)sc2cc(CCCCN3CCN(Cc4ccccc4)CC3)ccc21`: the Ki in assay [1] was 40 nM; on D(2) dopamine receptor, 10000 nM; at Histamine H1 receptor it was under 100 nM; in assay [4], 10000 nM; on Sigma 2 receptor, 2 nM; in assay [7] it was 37.2 nM. The compound further showed a Ki in assay [3] of 2 nM.
